Assay results published in ChEMBL document CHEMBL1123672, “Structure-activity relationships of sparsomycin and its analogues. Inhibition of peptide bond formation in cell-free systems and of L1210 and bacterial cell growth” (J Med Chem, 1987).

Tested on: Escherichia coli
Assay: Ability to inhibit the peptide bond formation by fragment reaction in Escherichia coli was determined
Type: functional
Conditions: read-out: ED50 (the source's name)
Procedure, shortened: (§1)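 Fragment reaction: ribosomes (1 mg/mL, from E. coli MRE600 or S. cerevisiae Y166) in 150 μL of 33 mM Tris-HCl pH 7.4, 270 mM KCl, 13 mM Mg acetate, with 2 mM puromycin, 1 pmol N-acetyl-[³H]Leu-ACCAC(U) donor (ribonuclease T1 fragment of N-acetyl-[³H]Leu-tRNA), 33% methanol and test drug; no mRNA or small subunit. Values are averages of three experiments.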

| EC50 [µM] | Structure (SMILES) |
| --- | --- |
| 1000 | CSCSC[C@@H](CO)NC(=O)/C=C/c1c(C)nc(O)nc1O |
| 700 | CSC[S@@+]([O-])C[C@H](CO)NC(=O)/C=C/c1c(C)[nH]c(=O)[nH]c1=O |
| 7.6 | Cc1nc(O)nc(O)c1/C=C/C(=O)NC(CO)C[S+]([O-])CSCc1ccccc1 (stereo not drawn) |
| 1000 | CSC[S@+]([O-])C[C@@H](CO)NC(=O)/C=C/c1c(C)nc(O)nc1O |

Tested on: Saccharomyces cerevisiae
Assay: Ability to inhibit the peptide bond formation by fragment reaction in Saccharomyces cerevisiae was determined
Type: functional
Conditions: read-out: ED50 (the source's name)
Procedure, shortened: as §1

| EC50 [µM] | Structure (SMILES) |
| --- | --- |
| 550 | CSCSC[C@@H](CO)NC(=O)/C=C/c1c(C)nc(O)nc1O |
| 65 | CSC[S@@+]([O-])C[C@H](CO)NC(=O)/C=C/c1c(C)[nH]c(=O)[nH]c1=O |
| 2.6 | Cc1nc(O)nc(O)c1/C=C/C(=O)NC(CO)C[S+]([O-])CSCc1ccccc1 (stereo not drawn) |
| 650 | CSC[S@+]([O-])C[C@@H](CO)NC(=O)/C=C/c1c(C)nc(O)nc1O |

Tested on: not listed separately
Assay: Effect of ethanol on inhibition of the fragment reaction in the presence of 10 uM of compound was determined
Conditions: not given
Procedure, shortened: (§2)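 Solvent comparison: the fragment reaction (ribosomes with puromycin acceptor and N-acetyl-[³H]Leu-ACCAC(U) donor, in Tris-HCl pH 7.4/KCl/Mg acetate buffer) was run with methanol, ethanol, 2-propanol or butanol as the required organic solvent. Read-out is percent inhibition at the fixed drug level given in each line; series A and B are separate experiments.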

| Inhibition [%] | Structure (SMILES) |
| --- | --- |
| 29 | Cc1nc(O)nc(O)c1/C=C/C(=O)NC(CO)C[S+]([O-])CSCc1ccccc1 (stereo not drawn) |

Tested on: not listed separately
Assay: Effect of methanol on inhibition of the fragment reaction in the presence of 10 uM of compound was determined
Conditions: not given
Procedure, shortened: as §2

| Inhibition [%] | Structure (SMILES) |
| --- | --- |
| 25 | Cc1nc(O)nc(O)c1/C=C/C(=O)NC(CO)C[S+]([O-])CSCc1ccccc1 (stereo not drawn) |

Tested on: not listed separately
Assay: Ability to inhibit the bacterial growth of Escherichia coli (MRE600) by 50% was determined.
Type: functional
Set-up: reference not given here
Conditions: not given

| Structure (SMILES) | Ratio |
| --- | --- |
| CSCSC[C@@H](CO)NC(=O)/C=C/c1c(C)nc(O)nc1O | 0.01 |
| CSC[S@@+]([O-])C[C@H](CO)NC(=O)/C=C/c1c(C)[nH]c(=O)[nH]c1=O | 0.92 |
| Cc1nc(O)nc(O)c1/C=C/C(=O)NC(CO)C[S+]([O-])CSCc1ccccc1 (stereo not drawn) | 1 |
| CSC[S@+]([O-])C[C@@H](CO)NC(=O)/C=C/c1c(C)nc(O)nc1O | 0.32 |

Tested on: Escherichia coli
Assay: Ability to inhibit the peptide bond formation by puromycin reaction in Escherichia coli was determined
Type: functional
Conditions: read-out: ED50 (the source's name)

| EC50 [µM] | Structure (SMILES) |
| --- | --- |
| 1000 | CSCSC[C@@H](CO)NC(=O)/C=C/c1c(C)nc(O)nc1O |
| 13 | CSC[S@@+]([O-])C[C@H](CO)NC(=O)/C=C/c1c(C)[nH]c(=O)[nH]c1=O |
| 0.13 | Cc1nc(O)nc(O)c1/C=C/C(=O)NC(CO)C[S+]([O-])CSCc1ccccc1 (stereo not drawn) |
| 40 | CSC[S@+]([O-])C[C@@H](CO)NC(=O)/C=C/c1c(C)nc(O)nc1O |

Tested on: Escherichia coli
Assay: Ability to inhibit the phenylalanine synthesis in Escherichia coli was determined
Type: functional
Conditions: read-out: ED50 (the source's name)
Procedure, shortened: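 Poly(U)-directed [³H]Phe polymerization with E. coli MRE600 ribosomes ([…]) and S-100. The reaction was started with 30 μM [³H]Phe and run 30 min at 37 °C. TCA-insoluble counts were taken on glass-fiber filters. Averages of three experiments.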

| EC50 [µM] | Structure (SMILES) |
| --- | --- |
| 2000 | CSCSC[C@@H](CO)NC(=O)/C=C/c1c(C)nc(O)nc1O |
| 2000 | CSC[S@@+]([O-])C[C@H](CO)NC(=O)/C=C/c1c(C)[nH]c(=O)[nH]c1=O |
| 0.6 | Cc1nc(O)nc(O)c1/C=C/C(=O)NC(CO)C[S+]([O-])CSCc1ccccc1 (stereo not drawn) |
| 2000 | CSC[S@+]([O-])C[C@@H](CO)NC(=O)/C=C/c1c(C)nc(O)nc1O |

Tested on: L1210
Assay: Ability to inhibit the colony formation of leukemia L1210 cells in agar medium (0.3%) was determined
Type: functional
Conditions: Mus musculus, read-out: ID50 (the source's name)

| IC50 [µM] | Structure (SMILES) |
| --- | --- |
| 300 | CSCSC[C@@H](CO)NC(=O)/C=C/c1c(C)nc(O)nc1O |
| 5.8 | CSC[S@@+]([O-])C[C@H](CO)NC(=O)/C=C/c1c(C)[nH]c(=O)[nH]c1=O |
| 0.11 | Cc1nc(O)nc(O)c1/C=C/C(=O)NC(CO)C[S+]([O-])CSCc1ccccc1 (stereo not drawn) |
| 300 | CSC[S@+]([O-])C[C@@H](CO)NC(=O)/C=C/c1c(C)nc(O)nc1O |

Tested on: Saccharomyces cerevisiae
Assay: Ability to inhibit the phenylalanine synthesis in Saccharomyces cerevisiae was determined
Type: functional
Conditions: read-out: ED50 (the source's name)
Procedure, shortened: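 Yeast (S. cerevisiae Y166) ribosomes and S-100 in the same poly(U)/[³H]Phe mix as the E. coli assay, with 20 mM creatine phosphate and 50 μg/mL creatine phosphokinase as the energy system. Incubation was 30 min at 30 °C. Cold 10% TCA precipitate was filter-counted. Averages of three experiments.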

| EC50 [µM] | Structure (SMILES) |
| --- | --- |
| 2000 | CSCSC[C@@H](CO)NC(=O)/C=C/c1c(C)nc(O)nc1O |
| 2000 | CSC[S@@+]([O-])C[C@H](CO)NC(=O)/C=C/c1c(C)[nH]c(=O)[nH]c1=O |
| 0.6 | Cc1nc(O)nc(O)c1/C=C/C(=O)NC(CO)C[S+]([O-])CSCc1ccccc1 (stereo not drawn) |
| 2000 | CSC[S@+]([O-])C[C@@H](CO)NC(=O)/C=C/c1c(C)nc(O)nc1O |

Tested on: Saccharolobus solfataricus
Assay: Ability to inhibit the phenylalanine synthesis in Sulfolobus solfataricus was determined
Type: functional
Conditions: read-out: ED50 (the source's name)

| EC50 [µM] | Structure (SMILES) |
| --- | --- |
| 60 | Cc1nc(O)nc(O)c1/C=C/C(=O)NC(CO)C[S+]([O-])CSCc1ccccc1 (stereo not drawn) |

Tested on: not listed separately
Assay: Effect of 2-propanol on inhibition of the fragment reaction in the presence of 10 uM of compound was determined
Conditions: not given
Procedure, shortened: as §2

| Inhibition [%] | Structure (SMILES) |
| --- | --- |
| 20 | Cc1nc(O)nc(O)c1/C=C/C(=O)NC(CO)C[S+]([O-])CSCc1ccccc1 (stereo not drawn) |

Tested on: not listed separately
Assay: Effect of butanol on inhibition of the fragment reaction in the presence of 10 uM of compound was determined
Conditions: not given
Procedure, shortened: as §2

| Inhibition [%] | Structure (SMILES) |
| --- | --- |
| 54 | Cc1nc(O)nc(O)c1/C=C/C(=O)NC(CO)C[S+]([O-])CSCc1ccccc1 (stereo not drawn) |
